The text below walks through data of ChEMBL document CHEMBL3286172, “Exploring the role of 2-chloro-6-fluoro substitution in 2-alkylthio-6-benzyl-5-alkylpyrimidin-4(3H)-ones: effects in HIV-1-infected cells and in HIV-1 reverse transcriptase enzymes” (J Med Chem, 2014).

Data set [1] relates to Human immunodeficiency virus 1. The data set can be described thus: Fold resistance, ratio of EC50 for HIV-1 harboring NNTRI-resistant reverse transcriptase K103N mutant infected in human MT4 cells to EC50 for wild type HIV-1 NL4-3 infected in human MT4 cells. In kind it is functional.
For data set [2], the system named is Human immunodeficiency virus 1. Put plainly: Antiviral activity against HIV-1 harboring NNTRI-resistant reverse transcriptase K103N mutant infected in human MT4 cells assessed as inhibition of virus-induced cytopathic effect by MTT method. In kind it is functional, organism-based. The note with it: Human immunodeficiency virus 1, MT4. (Protection from cytopathic effect is a common read-out in antiviral testing.)

The nature of data set [3]: Cytotoxicity against human MT4 cells assessed as induction of cell death by MTT method. In kind it is cell-based. Summed up: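 Mock-infected MT-4 cells exposed to a range of drug concentrations. Viability read by MTT colorimetry at day 5. […] Top concentration was limited where compound precipitated in the culture medium. Means of at least two experiments.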
(In general: Tetrazolium dyes change colour on reduction, which living cells bring about.)

Data set [4] concerns Human immunodeficiency virus 1. Put plainly: Antiviral activity against HIV-1 harboring NNTRI-resistant reverse transcriptase Y188L mutant infected in human MT4 cells assessed as inhibition of virus-induced cytopathic effect by MTT method. In kind it is functional, organism-based. Conditions: Human immunodeficiency virus 1, MT4. Summed up: (§1)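 MT-4 lymphoid cells infected with HIV-1 carrying RT K103N, Y181C or Y188L, with a range of drug concentrations present. Viable cells counted by MTT colorimetric assay at day 5 post-infection. […] Highest concentration tested was limited by precipitation in culture medium. Means of at least two experiments.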

A short description of data set [5]: Selectivity index, ratio of CC50 for human MT4 cells to EC50 for wild type HIV-1 NL4-3 infected in human MT4 cells. It counts as toxicity, cell-based. Conditions: read-out: Ratio CC50/EC50. The gist of the method:
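Ratio of CC50 to EC50, both from MTT readings in MT-4 cells at day 5. CC50 was taken in mock-infected cells and EC50 in cells infected with wild-type NL4-3. Values are means of at least two experiments.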

The subject of data set [6] is Human immunodeficiency virus 1. Put plainly: Antiviral activity against wild type HIV-1 NL4-3 infected in human MT4 cells assessed as inhibition of virus-induced cytopathic effect by MTT method. It counts as functional, organism-based. Conditions: Human immunodeficiency virus 1, NL4-3, MT4. Summed up: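 MT-4 lymphoid cells infected with wild-type HIV-1 NL4-3 while exposed to a range of drug concentrations. Viable cells counted by tetrazolium (MTT) colorimetry at day 5 post-infection. Means of at least two experiments.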

Data set [7] concerns Human immunodeficiency virus 1. The data set can be described thus: Antiviral activity against HIV-1 harboring NNTRI-resistant reverse transcriptase Y181C mutant infected in human MT4 cells assessed as inhibition of virus-induced cytopathic effect by MTT method. It counts as functional, organism-based. The note with it: Human immunodeficiency virus 1, MT4. The gist of the method: as §1

Data set [8] deals with Human immunodeficiency virus 1. The data set can be described thus: Fold resistance, ratio of EC50 for HIV-1 harboring NNTRI-resistant reverse transcriptase Y181C mutant infected in human MT4 cells to EC50 for wild type HIV-1 NL4-3 infected in human MT4 cells. In kind it is functional. The gist of the method: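 MT-4 cells infected with HIV-1 mutant (K103N or Y181C) or wild-type NL4-3, with drug present. […] Fold resistance is the mutant EC50 divided by the wild-type NL4-3 EC50. EC50 values are means of at least two experiments.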

Data set [9] concerns Human immunodeficiency virus 1. The data set can be described thus: Fold resistance, ratio of ID50 for HIV-1 recombinant NNTRI-resistant reverse transcriptase L100I mutant to ID50 for wild type HIV-1 recombinant reverse transcriptase. The gist of the method: (§2)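 Recombinant wt or mutant HIV-1 RT, purified to >95%, at 2-4 nM. RNA-dependent DNA polymerase activity with 0.5 µg poly(rA)/oligo(dT)10:1 (0.3 µM 3'-OH ends), 10 µM [3H]-dTTP and 8% final DMSO. Incorporation was sampled at 2-min intervals. ID50 came from fitting to a fully non-competitive model. Ratio is ID50 mutant/ID50 wt. Means of at least three experiments.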

Data set [10] has as its system Human immunodeficiency virus 1. Put plainly: Fold resistance, ratio of ID50 for HIV-1 recombinant NNTRI-resistant reverse transcriptase K103N mutant to ID50 for wild type HIV-1 recombinant reverse transcriptase. The gist of the method:
as §2

In data set [11] the test system is Human immunodeficiency virus type 1 reverse transcriptase (Human immunodeficiency virus 1), Q72547 [K103N].
The target in data set [12] is Human immunodeficiency virus type 1 reverse transcriptase (Human immunodeficiency virus 1) (UniProt Q72547).
Data set [13] concerns Human immunodeficiency virus type 1 reverse transcriptase (Human immunodeficiency virus 1), Q72547 [L100I].

SMILES strings stand for the structures.

By EC50 is commonly meant the concentration that produces a half-maximal response. As a reminder, the CC50 is the concentration giving 50% cytotoxicity. As for `CC(C)Sc1nc(Cc2c(F)cccc2Cl)cc(=O)[nH]1`, the “Ratio EC50” value in [1] is recorded as 103; in [8] it was 47. For the same compound, the half-maximal effective concentration (EC50) is 39200 nM in [2], more than 80000 nM in [4], 380 nM in [6] and 17800 nM in data set [7]. Also, the CC50 in data set [3] was more than 80000 nM. In data set [5], the selectivity ratio was more than 210.

With `CCCSc1nc(Cc2c(F)cccc2Cl)cc(=O)[nH]1`, the entries for the “Ratio EC50” value in data set [1] and in data set [8] were 72 and 31, respectively. Also, the EC50 in [2] is 18800 nM; in data set [4], more than 80000 nM; in data set [6] it was 260 nM; in [7], 8200 nM. Besides, the 50% cytotoxic concentration (CC50) in data set [3] is more than 80000 nM. The selectivity ratio in [5] was more than 308.

In the case of `CCC(C)Sc1nc(Cc2c(F)cccc2Cl)cc(=O)[nH]1` (configuration not stated), the “Ratio EC50” value in data set [1] was 157; in data set [8], 52. Moreover, the EC50 was 25200 nM in data set [2], more than 76000 nM in [4], 160 nM in data set [6] and 8300 nM in [7]. Moreover, the 50% cytotoxic concentration (CC50) in [3] is more than 76000 nM. The selectivity ratio in data set [5] is more than 475.

As for `CCCCSc1nc(Cc2c(F)cccc2Cl)cc(=O)[nH]1`, the entries for the “Ratio EC50” value in [1] and in data set [8] were 101 and 58, respectively. Also, the EC50 in data set [2] is 29200 nM; in data set [4], more than 76000 nM; in data set [6] it was 290 nM; in [7], 16700 nM. Besides, the CC50 in [3] was more than 76000 nM. The selectivity ratio in [5] is more than 262.

As for `O=c1cc(Cc2c(F)cccc2Cl)nc(SC2CCCC2)[nH]1`, the “Ratio EC50” value in data set [1] is 281; in data set [8], 122. Besides, the EC50 in data set [2] was 42100 nM; in data set [4], more than 74000 nM; in data set [6], 150 nM; in [7] it was 18300 nM. Besides, the CC50 in [3] was more than 74000 nM. For the same compound, the selectivity ratio in data set [5] is more than 493.

Take `Cc1c(Cc2c(F)cccc2Cl)nc(SC(C)C)[nH]c1=O`: the “Ratio EC50” value in [1] is 88; in data set [8], 70. The half-maximal effective concentration (EC50) in data set [2] is 10600 nM; in data set [4], more than 76000 nM; in data set [6] it was 120 nM; in data set [7], 8400 nM. Further, in [3], the CC50 is more than 76000 nM. Besides, the selectivity ratio in data set [5] was more than 633.

In the case of `CCCSc1nc(Cc2c(F)cccc2Cl)c(C)c(=O)[nH]1`, the “Ratio EC50” value in [1] stood at 107; in [8], 27. Besides, the EC50 in [2] was 9200 nM; in [4] it was more than 76000 nM; in data set [6], 86 nM; in data set [7] it was 2300 nM. In addition, the CC50 in data set [3] is more than 76000 nM. Further, in [5], the selectivity ratio was more than 884.

In the case of `CCC(C)Sc1nc(Cc2c(F)cccc2Cl)c(C)c(=O)[nH]1` (configuration not stated), the “Ratio EC50” value in [1] amounted to 115; in [8], 111. The EC50 in [2] was 5400 nM; in data set [4], more than 73000 nM; in [6], 47 nM; in [7], 5200 nM. Moreover, the 50% cytotoxic concentration (CC50) in data set [3] was more than 73000 nM. For the same compound, in data set [5], the selectivity ratio is more than 1550.

For the compound `CCCCSc1nc(Cc2c(F)cccc2Cl)c(C)c(=O)[nH]1`, the results for the “Ratio EC50” value in [1] and in data set [8] were 182 and 21, respectively. Besides, the 50% effective concentration (EC50) in [2] is 20000 nM; in data set [4], more than 73000 nM; in data set [6], 110 nM; in data set [7] it was 2300 nM. In addition, in data set [3], the CC50 is more than 73000 nM. The selectivity ratio in [5] was more than 664.

`CC[C@H](C)Sc1nc([C@@H](C)c2c(F)cccc2Cl)cc(=O)[nH]1`: in [1], the “Ratio EC50” value was determined as 53. The Ratio in data set [9] is 4. For the same compound, the EC50 in data set [2] was 7640 nM; in [4], more than 73300 nM; in [6], 144 nM; in [7], more than 73300 nM. For the same compound, in [3], the cytotoxic concentration (CC50) was more than 73000 nM. The selectivity ratio in data set [5] was more than 507.

Take `CC[C@@H](C)Sc1nc([C@H](C)c2c(F)cccc2Cl)c(C)c(=O)[nH]1`: the Ratio in data set [10] was found to be 101; in data set [9], 41. Besides, the EC50 amounted to 15 nM in data set [2], 390 nM in data set [4], 0.06 nM in data set [6] and 87 nM in data set [7]. In addition, the CC50 in [3] was more than 70400 nM.

Turning to `CC[C@@H](C)Sc1nc([C@@H](C)c2c(F)cccc2Cl)c(C)c(=O)[nH]1`, the Ratio in data set [10] turned out to be 69; in [9], 37. Besides, the EC50 in [2] came to 150 nM; in [4], 3300 nM; in [6], 1.4 nM; in [7], 890 nM. Further, the CC50 in data set [3] is more than 70400 nM.

`CC[C@H](C)Sc1nc([C@@H](C)c2c(F)cccc2Cl)c(C)c(=O)[nH]1`: in data set [9], the Ratio was 0.2. Further, the concentration for a half-maximal effect (EC50) was more than 47000 nM in [2], more than 47000 nM in [4], 3660 nM in data set [6] and more than 47000 nM in data set [7]. Moreover, the 50% cytotoxic concentration (CC50) in data set [3] was more than 47000 nM.

For `CCCCSc1nc(C(C)c2c(F)cccc2Cl)cc(=O)[nH]1` (racemic), the ID50 is 2200 nM in data set [11], 10 nM in data set [12] and 600 nM in data set [13]. Further, the Ratio in data set [10] came out at 220; in data set [9], 60. Moreover, the EC50 in data set [2] amounted to 1100 nM; in data set [4], 5600 nM; in [6] it was 0.3 nM; in data set [7] it was 3900 nM. Further, the CC50 in data set [3] was more than 73000 nM.

`CC(c1cc(=O)[nH]c(SC2CCCC2)n1)c1c(F)cccc1Cl` (racemic): the figures for the ID50 in data set [11], in data set [12] and in [13] were 1800 nM, 15 nM and 1100 nM, respectively. For the same compound, the figures for the “Ratio EC50” value in data set [1] and in data set [8] were 3000 and 10000, respectively. Also, the concentration giving a half-maximal response (EC50) in data set [2] is 900 nM; in data set [4], more than 71000 nM; in data set [6], 0.3 nM; in data set [7], 3000 nM. The half-maximal cytotoxic concentration (CC50) in data set [3] is more than 71000 nM. The selectivity ratio in data set [5] is more than 237000.

Consider `CC[C@H](C)Sc1nc([C@H](C)c2c(F)cccc2Cl)c(C)c(=O)[nH]1` (racemic), for which the Ratio in data set [9] was 0.1. The EC50 in data set [2] was more than 70000 nM; in data set [4], more than 70000 nM; in data set [6], 43900 nM; in data set [7] it was 64000 nM. Moreover, the CC50 in [3] was more than 70400 nM.

Turning to `CCC(C)Sc1nc(O)c(C)c(C(C)c2c(F)cccc2F)n1` (racemic), the ID50 in [11] was 1700 nM; in data set [12], 31 nM; in data set [13], 670 nM. Moreover, the “Ratio EC50” value in [1] was found to be 122; in data set [8], 79. Moreover, the EC50 is 110 nM in data set [2], more than 3000 nM in [4], 0.9 nM in [6] and 71 nM in data set [7]. In data set [3], the CC50 was more than 3000 nM. Moreover, the selectivity ratio in data set [5] was more than 3330.

Take `Cc1c(O)nc(SC(C)C)nc1C(C)c1c(F)cccc1F` (racemic): the values for the ID50 in [11], in data set [12] and in [13] were 580 nM, 3 nM and 280 nM, respectively. The “Ratio EC50” value in data set [1] is listed as 270; in data set [8], 120. Further, the concentration giving a half-maximal response (EC50) in [2] was 270 nM; in [4] it was more than 3000 nM; in data set [6] it was 1 nM; in [7] it was 120 nM.
